Active and inactive are the calls of the source. The rule behind the calls is not given here.
Experiments:
Huh-7 [1] = test: Upregulation of BTG2 protein in PRMT5 knockdown human Huh-7 cells at 20 microM for 24 hrs by Western blot analysis; format: functional, cell-based
Procedure, shortened: (§1)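 Huh7 or SK-Hep1 cells stably carrying lentiviral shRNA against PRMT5, selected 2 weeks in puromycin (final 1 μg/mL), grown in DMEM/10% FBS at 37°C, 5% CO2. Cells pretreated 24 h with 20 μM PD184352 (ERK phosphorylation inhibitor). RIPA lysates run on 8–12% SDS-PAGE, PVDF, 5% milk block, primary antibody overnight at 4°C, HRP secondary, chemiluminescent detection. Histone 3 was the nuclear loading control.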

SK-HEP1 [2] = test: Upregulation of BTG2 protein in PRMT5 knockdown human SK-HEP1 cells at 20 microM for 24 hrs by Western blot analysis; format: functional, cell-based; procedure, shortened: as §1
[3] = molecular target: Protein arginine N-methyltransferase 5 (Homo sapiens) (UniProt O14744); test: Inhibition of PRMT5 in human Huh-7 cells assessed as H4R3me2s protein level at 500 nM for 4 days by Western blot analysis; format: cell-based; conditions: time 4.0 day
[4] = molecular target: Protein arginine N-methyltransferase 5 (Homo sapiens) (UniProt O14744); test: Inhibition of PRMT5 in human SK-HEP1 cells assessed as H4R3me2s protein level at 500 nM for 4 days by Western blot analysis; format: cell-based; conditions: time 4.0 day
[5] = molecular target: Protein arginine N-methyltransferase 5 (Homo sapiens) (UniProt O14744); test: Inhibition of PRMT5 in human Huh-7 cells assessed as upregulation of BTG2 protein level at 500 nM for 4 days by Western blot analysis; format: cell-based; conditions: time 4.0 day
[6] = molecular target: Protein arginine N-methyltransferase 5 (Homo sapiens) (UniProt O14744); test: Inhibition of PRMT5 in human SK-HEP1 cells assessed as upregulation of BTG2 protein level at 500 nM for 4 days by Western blot analysis; format: cell-based; conditions: time 4.0 day
[7] = molecular target: Protein arginine N-methyltransferase 5 (Homo sapiens) (UniProt O14744); test: Inhibition of PRMT5 in human Huh-7 cells assessed as upregulation of ERK phosphorylation level at 500 nM for 4 days by Western blot analysis; format: cell-based; conditions: time 4.0 day
[8] = molecular target: Protein arginine N-methyltransferase 5 (Homo sapiens) (UniProt O14744); test: Inhibition of PRMT5 in human SK-HEP1 cells assessed as upregulation of ERK phosphorylation level at 500 nM for 4 days by Western blot analysis; format: cell-based; conditions: time 4.0 day
Huh-7 [9] = test: Reversal of H4R3me2s level in human Huh-7 cells at 500 nM for 4 days in presence of PD184352 by Western blotting analysis; format: functional, cell-based; conditions: time 4.0 day
SK-HEP1 [10] = test: Reversal of H4R3me2s level in human SK-HEP1 cells at 500 nM for 4 days in presence of PD184352 by Western blotting analysis; format: functional, cell-based; conditions: time 4.0 day
Huh-7 [11] = test: Reversal of ERK phosphorylation level in human Huh-7 cells at 500 nM for 4 days in presence of PD184352 by Western blotting analysis; format: functional, cell-based; conditions: time 4.0 day
SK-HEP1 [12] = test: Reversal of ERK phosphorylation level in human SK-HEP1 cells at 500 nM for 4 days in presence of PD184352 by Western blotting analysis; format: functional, cell-based; conditions: time 4.0 day
Huh-7 [13] = test: Reversal of BTG2 protein level in human Huh-7 cells at 500 nM for 4 days in presence of PD184352 by Western blotting analysis; format: functional, cell-based; conditions: time 4.0 day
SK-HEP1 [14] = test: Reversal of BTG2 protein level in human SK-HEP1 cells at 500 nM for 4 days in presence of PD184352 by Western blotting analysis; format: functional, cell-based; conditions: time 4.0 day

Sequence of Protein arginine N-methyltransferase 5 (Homo sapiens) (O14744 whole entry): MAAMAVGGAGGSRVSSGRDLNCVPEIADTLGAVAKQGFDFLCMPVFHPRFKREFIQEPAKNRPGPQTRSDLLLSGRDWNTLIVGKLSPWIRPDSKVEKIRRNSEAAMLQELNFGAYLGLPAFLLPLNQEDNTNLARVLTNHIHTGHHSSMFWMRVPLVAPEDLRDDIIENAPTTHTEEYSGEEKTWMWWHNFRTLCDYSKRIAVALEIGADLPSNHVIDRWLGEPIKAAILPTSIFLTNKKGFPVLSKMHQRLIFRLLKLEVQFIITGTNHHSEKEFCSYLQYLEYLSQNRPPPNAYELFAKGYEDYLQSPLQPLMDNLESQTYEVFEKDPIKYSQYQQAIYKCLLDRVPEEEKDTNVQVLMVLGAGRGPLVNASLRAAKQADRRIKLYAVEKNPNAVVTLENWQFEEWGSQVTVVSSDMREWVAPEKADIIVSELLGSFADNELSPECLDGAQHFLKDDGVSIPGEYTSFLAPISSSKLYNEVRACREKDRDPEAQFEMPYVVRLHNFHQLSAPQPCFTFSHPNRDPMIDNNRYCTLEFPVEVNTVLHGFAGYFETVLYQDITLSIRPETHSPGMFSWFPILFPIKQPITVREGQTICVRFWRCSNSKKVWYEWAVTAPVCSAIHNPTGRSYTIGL

inhibition [3]	inhibition [4]	inhibition [5]	inhibition [6]	inhibition [7]	inhibition [8]	SMILES	Activity (Huh-7 [1])	Activity (SK-HEP1 [2])	Activity (Huh-7 [9])	Activity (SK-HEP1 [10])	Activity (Huh-7 [11])	Activity (SK-HEP1 [12])	Activity (Huh-7 [13])	Activity (SK-HEP1 [14])
						O=C(NOCC1CC1)c1ccc(F)c(F)c1Nc1ccc(I)cc1Cl	Active	Active						
Active	Active	Active	Active	Active	Active	O=C(NC[C@H](O)CN1CCc2ccccc2C1)c1ccnc(NC2CCC2)c1			Active	Active	Active	Active	Active	Active
